Where a SMILES comes first, the peptide text is derived from it. Bridges are numbered along the chain shown (N, C = ends). Roman numbers before positions name the chains, in order. [ ]: non-standard residue; d: D form. Dap = NC[C@H](N)C(=O)O
Assays:
[1] = target: T1, Neuropeptide Y receptor type 2 (Homo sapiens, UniProt P49146); test: Agonist potency for the inhibition of Forskolin stimulated cAMP synthesis in cells expressing cloned Y2 receptors; assay type: functional
T1 sequence (P49146 whole entry): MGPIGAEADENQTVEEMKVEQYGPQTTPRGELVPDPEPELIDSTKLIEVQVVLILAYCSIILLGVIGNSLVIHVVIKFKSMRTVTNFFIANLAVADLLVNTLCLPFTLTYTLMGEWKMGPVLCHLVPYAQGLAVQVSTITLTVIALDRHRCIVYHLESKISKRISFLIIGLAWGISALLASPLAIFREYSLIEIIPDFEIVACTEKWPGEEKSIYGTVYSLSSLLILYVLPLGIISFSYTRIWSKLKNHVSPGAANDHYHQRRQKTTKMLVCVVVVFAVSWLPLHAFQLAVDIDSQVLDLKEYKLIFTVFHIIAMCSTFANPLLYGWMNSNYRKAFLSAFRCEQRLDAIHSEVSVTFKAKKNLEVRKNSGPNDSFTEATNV

[2] = target: T2, Neuropeptide Y receptor type 1 (Homo sapiens, UniProt P25929); test: Affinity for cloned Y1 receptor using [125I]PYY as radioligand
T2 sequence (P25929 whole entry): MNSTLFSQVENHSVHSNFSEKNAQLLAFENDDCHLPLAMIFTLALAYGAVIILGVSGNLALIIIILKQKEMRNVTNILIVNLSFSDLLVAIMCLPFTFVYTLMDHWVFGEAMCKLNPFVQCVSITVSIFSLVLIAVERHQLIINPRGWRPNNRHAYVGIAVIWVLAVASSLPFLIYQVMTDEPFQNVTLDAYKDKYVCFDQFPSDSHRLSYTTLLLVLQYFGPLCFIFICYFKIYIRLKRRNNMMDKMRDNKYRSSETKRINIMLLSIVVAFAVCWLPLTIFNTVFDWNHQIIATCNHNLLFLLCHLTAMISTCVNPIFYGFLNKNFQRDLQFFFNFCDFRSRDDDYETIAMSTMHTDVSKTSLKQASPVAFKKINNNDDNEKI

[3] = target: T3, Neuropeptide Y receptor type 4 (Homo sapiens, UniProt P50391); test: Agonist potency for the inhibition of Forskolin stimulated cAMP synthesis in cells expressing cloned Y4 receptors; assay type: functional
How it was run: (§1)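 Inhibition of forskolin-driven cAMP synthesis in cells expressing the Y4 receptor, with PP run as the reference control.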

[4] = target: T4, Neuropeptide Y receptor type 1 (Homo sapiens) (UniProt P25929); test: Selectivity ratio of Y1/Y2/Y4/Y5; 1/790/3/1640
T4 sequence (whole entry): T2 sequence (P25929 whole entry)

[5] = target: T5, Neuropeptide Y receptor type 5 (Homo sapiens, UniProt Q15761); test: Agonist potency for the inhibition of Forskolin stimulated cAMP synthesis in cells expressing cloned Y5 receptors; assay type: functional
T5 sequence (Q15761 whole entry): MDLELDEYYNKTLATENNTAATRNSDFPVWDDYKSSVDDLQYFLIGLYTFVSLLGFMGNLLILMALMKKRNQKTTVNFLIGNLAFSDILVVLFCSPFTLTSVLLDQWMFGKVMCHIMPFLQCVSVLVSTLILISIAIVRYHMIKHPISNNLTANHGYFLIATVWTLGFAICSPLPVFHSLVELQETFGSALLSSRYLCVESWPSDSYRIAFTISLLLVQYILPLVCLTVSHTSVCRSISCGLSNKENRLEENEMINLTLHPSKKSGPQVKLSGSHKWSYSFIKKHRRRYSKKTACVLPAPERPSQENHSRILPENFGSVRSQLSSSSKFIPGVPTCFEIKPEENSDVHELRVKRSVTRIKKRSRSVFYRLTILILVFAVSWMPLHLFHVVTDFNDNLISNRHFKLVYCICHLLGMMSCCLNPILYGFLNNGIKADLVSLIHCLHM

[6] = target: T5, Neuropeptide Y receptor type 5; test: Affinity for cloned Y5 receptor using [125I]PYY as radioligand
[7] = target: T3, Neuropeptide Y receptor type 4; test: Affinity for cloned Y4 receptor using [125I]PP as radioligand
[8] = target: T1, Neuropeptide Y receptor type 2; test: Affinity for cloned Y2 receptor using [125I]PYY as radioligand
[9] = target: Neuropeptide Y receptor type 2 (Homo sapiens) (UniProt P49146); test: Agonist potency for the inhibition of Forskolin stimulated cAMP synthesis in cells expressing cloned Y2 receptors; no effect means no agonist activity at <20 000 nM
[10] = target: T3, Neuropeptide Y receptor type 4; test: Agonist potency for the inhibition of Forskolin stimulated cAMP synthesis in cells expressing cloned Y4 receptors(no effect at <20000 nM); assay type: functional; how it was run: as §1
[11] = target: T5, Neuropeptide Y receptor type 5; test: Agonist potency for the inhibition of Forskolin stimulated cAMP synthesis in cells expressing cloned Y5 receptors(no effect at <20000 nM); assay type: functional

T3 sequence (P50391 whole entry): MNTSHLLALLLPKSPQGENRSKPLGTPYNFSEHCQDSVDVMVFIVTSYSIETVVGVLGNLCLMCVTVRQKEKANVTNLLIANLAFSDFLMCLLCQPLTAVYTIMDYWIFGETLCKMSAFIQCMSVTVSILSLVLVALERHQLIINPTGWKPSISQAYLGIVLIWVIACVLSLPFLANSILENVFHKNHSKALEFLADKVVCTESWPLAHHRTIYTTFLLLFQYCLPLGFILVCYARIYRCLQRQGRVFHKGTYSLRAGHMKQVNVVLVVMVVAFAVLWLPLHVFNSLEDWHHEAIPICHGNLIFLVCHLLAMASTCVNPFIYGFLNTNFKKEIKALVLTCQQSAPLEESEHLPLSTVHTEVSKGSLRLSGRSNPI

EC50 [1] [nM]	Ki [2] [nM]	EC50 [3] [nM]	Selectivity [4]	EC50 [5] [nM]	Ki [6] [nM]	Ki [7] [nM]	Ki [8] [nM]	EC50 [9]	EC50 [10]	EC50 [11]	Compound
983	0.07	2.5	Y1/Y4/Y2/Y5	2050	115	0.26	55	–	–	–	CC[C@H](C)[C@H](N)C(=O)N[C@H]1CCC(=O)NC[C@@H](C(=O)N[C@@H](Cc2ccc(O)cc2)C(=O)N[C@@H](CCCN=C(N)N)C(=O)N[C@@H](CC(C)C)C(=O)N[C@@H](CCCN=C(N)N)C(=O)N[C@@H](Cc2ccc(O)cc2)C(N)=O)NC(=O)[C@@H]2CCCN2C(=O)[C@@H](NC(=O)[C@@H](N)[C@@H](C)CC)CCC(=O)NC[C@@H](C(=O)N[C@@H](Cc2ccc(O)cc2)C(=O)N[C@@H](CCCN=C(N)N)C(=O)N[C@@H](CC(C)C)C(=O)N[C@@H](CCCN=C(N)N)C(=O)N[C@@H](Cc2ccc(O)cc2)C(N)=O)NC(=O)[C@@H]2CCCN2C1=O (I: H-IEP[Dap]YRLRY-NH2 / II: H-IEP[Dap]YRLRY-NH2; amide I:2-II:4, I:4-II:2)
–	–	–	–	–	–	–	–	Not Active	Not Active	Not Active	CC[C@H](C)[C@H](N)C(=O)N[C@H]1CCC(=O)NC[C@@H](C(=O)N[C@@H](Cc2ccc(O)cc2)C(=O)N[C@@H](CCCN=C(N)N)C(=O)N[C@@H](CC(C)C)C(=O)N[C@@H](CCCN=C(N)N)CN[C@@H](Cc2ccc(O)cc2)C(N)=O)NC(=O)[C@@H]2CCCN2C(=O)[C@@H](NC(=O)[C@@H](N)[C@@H](C)CC)CCC(=O)NC[C@@H](C(=O)N[C@@H](Cc2ccc(O)cc2)C(=O)N[C@@H](CCCN=C(N)N)C(=O)N[C@@H](CC(C)C)C(=O)N[C@@H](CCCN=C(N)N)CN[C@@H](Cc2ccc(O)cc2)C(N)=O)NC(=O)[C@@H]2CCCN2C1=O

Source: ChEMBL document CHEMBL1134468 (J Med Chem, 2001)
